Measurements as given in ChEMBL document CHEMBL1129647, “Targeting delavirdine/atevirdine resistant HIV-1: identification of (alkylamino)piperidine-containing bis(heteroaryl)piperazines as broad spectrum HIV-1 reverse transcriptase inhibitors” (J Med Chem, 1996).

Legend:
[1] = test system: Human immunodeficiency virus 1; experiment: Concentration required to inhibit P24 production by 90% against L-697661 of HIV-1 IIIB (Y181C); type: functional
[2] = Bioavailability at an iv dose of 15 mg/Kg and po dose of 30.2 mg/Kg; type: ADME, organism-based; conditions: rat, in vivo, read-out: Bioavailabiility
How it was run: (§1)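 Male Sprague-Dawley rats, fasted, dosed iv and po in a crossover design with a 1 week washout between treatments (N = 3). Compound was given as a solution in propylene glycol/water (80/20, v/v) acidified with a molar excess of methanesulfonic acid. Values are the iv clearance and the absolute oral bioavailability.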

[3] = Clearance at an iv dose of 15 mg/Kg and po dose of 30.2 mg/Kg; type: ADME, organism-based; conditions: rat, in vivo; how it was run: as §1
[4] = target: T1, Human immunodeficiency virus type 1 reverse transcriptase (Human immunodeficiency virus 1, UniProt Q72547)
[5] = Bioavailability at an iv dose of 16 mg/Kg and po dose of 35 mg/Kg; type: ADME, organism-based; conditions: rat, in vivo, read-out: Bioavailabiility; how it was run: as §1
[6] = Clearance at an iv dose of 16 mg/Kg and po dose of 35 mg/Kg; type: ADME, organism-based; conditions: rat, in vivo; how it was run: as §1
[7] = target: T2, Human immunodeficiency virus type 1 reverse transcriptase (Human immunodeficiency virus 1, UniProt Q72547, Y181C)
[8] = target: T2, Human immunodeficiency virus type 1 reverse transcriptase; experiment: Compound was tested for inhibition of HIV-1 Y181C reverse transcriptase using dTTP as substrate
[9] = target: T1, Human immunodeficiency virus type 1 reverse transcriptase; experiment: Compound was tested for inhibition of HIV-1 WT reverse transcriptase using dTTP as substrate
[10] = test system: Human immunodeficiency virus 1; experiment: In vitro inhibition of recombinant HIV-1 IIIB mutant P236L; type: functional, organism-based
[11] = Clearance at an iv dose of 15 mg/Kg and po dose of 240 mg/Kg; type: ADME, organism-based; conditions: in vivo; how it was run: as §1
[12] = Bioavailability (dose 15 mg/kg i.v. and 30 mg/kg p.o.); type: ADME, organism-based; conditions: eutheria, in vivo, po; how it was run: as §1
[13] = test system: Human immunodeficiency virus 1; experiment: In vitro inhibition of recombinant HIV-1 IIIB mutant WT; type: functional, organism-based
[14] = test system: Human immunodeficiency virus 1; experiment: Concentration required to inhibit P24 production by 90% against U-90,152 of HIV-1 MF (P236L); type: functional
[15] = Clearance at an iv dose of 15 mg/Kg and po dose of 60 mg/Kg; type: ADME, organism-based; conditions: in vivo; how it was run: as §1
[16] = target: T1, Human immunodeficiency virus type 1 reverse transcriptase; experiment: Compound was tested for inhibition of HIV-1 WT reverse transcriptase using poly(rA)300:oligo(dT)10 as substrate
[17] = Clearance at an iv dose of 15 mg/Kg and po dose of 30 mg/Kg; type: ADME, organism-based; conditions: in vivo; how it was run: as §1
[18] = Bioavailability at an iv dose of 15 mg/Kg and po dose of 120 mg/Kg; type: ADME, organism-based; conditions: in vivo, read-out: Bioavailabiility; how it was run: as §1
[19] = test system: Human immunodeficiency virus 1; experiment: In vitro inhibition of recombinant HIV-1 IIIB mutant Y181C; type: functional, organism-based
[20] = target: T3, Human immunodeficiency virus type 1 reverse transcriptase (Human immunodeficiency virus 1, UniProt Q72547, P236L); experiment: Compound was tested for inhibition of HIV-1 P236L reverse transcriptase using dTTP as substrate
[21] = target: T3, Human immunodeficiency virus type 1 reverse transcriptase; experiment: Compound was tested for inhibition of HIV-1 P236L reverse transcriptase using poly(rA)300:oligo(dT)10 as substrate
[22] = target: T1, Human immunodeficiency virus type 1 reverse transcriptase; experiment: Compound was tested for inhibition of HIV-1 181C cell line using poly(rA)300:oligo(dT)10 as substrate
How it was run: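 Kinetic inhibition study on homodimeric recombinant HIV-1 RTs (WT, P236L, Y181C), varying dTTP or poly(rA):(dT)10 template:primer. Base assay: 28 °C, 10 min, pH 8.3 Tris-HCl, 10 mM MgCl2, 60 mM NaCl, 2 mM DTT, 0.05% NP-40, [3H]TTP incorporation. TCA-precipitated product collected on glass fibre filters and counted. Ki values derived.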

[23] = test system: Human immunodeficiency virus 1; experiment: Concentration required to inhibit P24 production by 90% against U-90,152 of HIV-1 IIIB (L100I, M230L); type: functional
[24] = Clearance at an iv dose of 15 mg/Kg and po dose of 120 mg/Kg; type: ADME, organism-based; conditions: in vivo; how it was run: as §1
[25] = Bioavailability at an iv dose of 15 mg/Kg and po dose of 60 mg/Kg; type: ADME, organism-based; conditions: in vivo, read-out: Bioavailabiility; how it was run: as §1
[26] = Bioavailability at an iv dose of 15.7 mg/Kg and po dose of 31.4 mg/Kg; type: ADME, organism-based; conditions: rat, in vivo, read-out: Bioavailabiility; how it was run: as §1
[27] = target: T3, Human immunodeficiency virus type 1 reverse transcriptase
[28] = Clearance at an iv dose of 15.7 mg/Kg and po dose of 31.4 mg/Kg; type: ADME, organism-based; conditions: rat, in vivo; how it was run: as §1
[29] = Bioavailability at an iv dose of 12 mg/Kg and po dose of 23 mg/Kg; type: ADME, organism-based; conditions: rat, in vivo, read-out: Bioavailabiility; how it was run: as §1
[30] = Clearance at an iv dose of 12 mg/Kg and po dose of 23 mg/Kg; type: ADME, organism-based; conditions: rat, in vivo; how it was run: as §1
Rattus norvegicus = experiment: Bioavailability at an iv dose of 14 mg/Kg and po dose of 28 mg/Kg; type: ADME, organism-based; conditions: in vivo; how it was run: as §1
[31] = Clearance at an iv dose of 14 mg/Kg and po dose of 15 mg/Kg; type: ADME, organism-based; conditions: rat, in vivo; how it was run: as §1
[32] = Bioavailability at an iv dose of 14 mg/Kg and po dose of 15 mg/Kg; type: ADME, organism-based; conditions: rat, in vivo, read-out: Bioavailabiility; how it was run: as §1

SMILES: CC(C)Nc1cccnc1N(C)C1CCN(C(=O)c2cc3cc(NS(C)(=O)=O)ccc3[nH]2)CC1
- IC90 [1]: 1000 nM
- bioavailability [2]: 4.3%
- clearance [3]: 44 mL/min/kg

SMILES: CNC(=O)Nc1ccc2[nH]c(C(=O)N3CCC(N(C)c4ncccc4NC(C)C)CC3)cc2c1
- IC50 [4]: 180 nM
- bioavailability [5]: 12.3%
- clearance [6]: 42 mL/min/kg
- IC50 [7]: 1600 nM

SMILES: CCN(c1ncccc1NC(C)(C)C)C1CCN(C(=O)c2cc3cc(NS(C)(=O)=O)ccc3[nH]2)CC1
- Ki [8]: 1920 nM
- Ki [9]: 1030 nM
- IC50 [10]: 460 nM
- clearance [11]: 50 mL/min/kg
- bioavailability [12]: 14%
- IC50 [13]: 320 nM
- IC90 [14]: 190 nM
- clearance [15]: 50 mL/min/kg
- Ki [16]: 1380 nM
- clearance [17]: 50 mL/min/kg
- IC90 [1]: 30 nM
- bioavailability [18]: 124%
- IC50 [19]: 660 nM
- Ki [20]: 1110 nM
- Ki [21]: 1600 nM
- Ki [22]: 3090 nM
- IC90 [23]: 80 nM
- clearance [24]: 50 mL/min/kg
- bioavailability [25]: 42%

SMILES: CC(C)Nc1cccnc1N(C1CC1)C1CCN(C(=O)c2cc3cc(NS(C)(=O)=O)ccc3[nH]2)CC1
- IC50 [4]: 230 nM
- bioavailability [26]: 1.6%
- IC50 [27]: 700 nM
- IC50 [7]: 940 nM
- clearance [28]: 22.6 mL/min/kg

SMILES: CCNc1cccnc1N1CCN(C(=O)c2cc3cc(OC)ccc3[nH]2)CC1.CS(=O)(=O)O [ATEVIRDINE SULPHATE]
- bioavailability [29]: 75%
- clearance [30]: 13 mL/min/kg

SMILES: CC(C)Nc1cccnc1N1CCN(C(=O)c2cc3cc(NS(C)(=O)=O)ccc3[nH]2)CC1.CS(=O)(=O)O [DELAVIRDINE MESYLATE]
- Bioavailabiility (Rattus norvegicus): 169%
- clearance [31]: 13.6 mL/min/kg
- bioavailability [32]: 64%
